High-throughput results from PubChem BioAssay.
Most compounds without a hit are left out; they make up all but 6.7% or so of the library.
PREPL inh = inhibits the human prolyl oligopeptidase-like enzyme. actives 0.68% (n = 320,000). Q4J6C6. inhibition, % at 5.96 µM. recombinant PREPL, fluorescence polarization activity-based probe. AID 2751; in the data active = inhibition above about 43%;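 note: 0% = enzyme with DMSO and 100% = wells lacking enzyme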
Target sequence (Q4J6C6 whole entry, looked up): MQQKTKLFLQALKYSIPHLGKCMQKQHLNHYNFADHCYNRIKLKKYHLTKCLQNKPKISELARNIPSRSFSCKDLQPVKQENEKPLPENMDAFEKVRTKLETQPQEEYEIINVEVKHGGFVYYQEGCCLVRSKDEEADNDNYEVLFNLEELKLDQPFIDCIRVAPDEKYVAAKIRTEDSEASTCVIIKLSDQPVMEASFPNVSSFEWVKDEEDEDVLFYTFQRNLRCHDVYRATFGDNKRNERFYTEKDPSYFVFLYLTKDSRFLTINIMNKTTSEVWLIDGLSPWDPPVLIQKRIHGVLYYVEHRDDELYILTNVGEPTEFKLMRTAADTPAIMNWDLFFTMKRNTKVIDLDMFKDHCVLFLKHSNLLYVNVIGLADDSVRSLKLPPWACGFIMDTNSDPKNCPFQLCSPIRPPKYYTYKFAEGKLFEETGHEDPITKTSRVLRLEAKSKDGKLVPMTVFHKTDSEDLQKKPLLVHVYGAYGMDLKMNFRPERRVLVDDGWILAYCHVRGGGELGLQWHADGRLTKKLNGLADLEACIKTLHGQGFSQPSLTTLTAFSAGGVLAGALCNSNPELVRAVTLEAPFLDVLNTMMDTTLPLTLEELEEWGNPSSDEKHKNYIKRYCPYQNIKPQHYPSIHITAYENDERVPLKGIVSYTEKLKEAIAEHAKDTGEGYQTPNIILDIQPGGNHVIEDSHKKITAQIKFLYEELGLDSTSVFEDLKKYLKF
CHOP inh = CHOP inhibition in unfolded protein response. CHO-K1 CHOP-promoter luciferase, tunicamycin-induced, 15-18 h. actives 3.8% (n = 220,000). inhibition, % at 10 µM;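 active = compounds that reduced the stress-induced luciferase reporter signal by more than about 70% of percent inhibition, limit read from the data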;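 note: 0% = tunicamycin plus vehicle and 100% = wells without tunicamycin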
T cruzi repl = blocks replication of Trypanosoma cruzi; AID 1885; T. cruzi beta-gal in NIH3T3, luminescence, 90 h; inhibition, % (no concentration beside the values); actives 1.4% (n = 300,000);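 active = mean inhibition across valid replicates above about 55%, limit read from the data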;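 note: signal also drops with host cell toxicity which is not excluded here; 0% = plate median of DMSO wells and 100% = zero luminescence signal; higher percent means less beta-gal luminescence so fewer parasites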
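System: NIH/3T3 fibroblasts plus reporter T. cruzi. Medium: DMEM plus 2% FBS. Probe or stimulus: 5000 reporter trypomastigotes per well. Compound: single 50 nL compound addition per well in DMSO. Incubation: co-culture of at least 90 h after 3 h attachment. Detection: GalScreen β-gal luminescence, detergent lysis, 60 min. Evaluation: parasite load inhibition, %.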
CSC inhib = blocks cancer stem cells. actives 1.1% (n = 300,000). inhibition, % at 7.5 µM. AID 2717. cancer stem cell-like cells viability, luminescence; in the data active = inhibition above about 75%; tested in HMLE shEcad cells
NR3A LBD binder = modulates the human NR3A ligand-binding domain | NR3A LBD differential scanning fluorimetry, Tm shift; 0% = protein alone, 100% = glycine-bound protein | Tm shift relative to glycine control, % at 25 µM | actives 2.5% (n = 340,000);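 active = melting temperature shift of at least 10% of the positive control shift, at one fixed dose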
Beta apoptosis = blocks beta cell apoptosis | AID 435005 | actives 0.8% (n = 300,000) | INS-1E cytokine-induced death, ATP luminescence, 48 h; percent of positive-control rescue, neutral wells zero | protection from apoptosis, % (test concentration not listed);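 active = Every replicate reaches about 75%, or at least half do and their mean reaches it too, limit read from the data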;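 note: 0% = cytokine-treated negative control wells and 100% = positive control rescue; higher means more ATP so stronger rescue from cytokine killing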
Starred values were filed as active, the others as inactive; ? = inconclusive; . = not tested or not shown.

SMILES	PREPL inh	CHOP inh	T cruzi repl	CSC inhib	NR3A LBD binder	Beta apoptosis
Cc1cc(C)n(-c2ccc(C(=O)Nc3ccc(S(=O)(=O)NCc4ccco4)cc3)cc2)n1	-5	.	-1	13	17*	36
COCCCNc1nc2ccccc2nc1NS(=O)(=O)c1cc(Cl)ccc1Cl	0	.	-5	33	1	6
COC(=O)c1sc(NC(=O)CN2CCN(c3cccc(Cl)c3)CC2)c(C(=O)OC)c1C	.	.	.	.	-4	.
Cc1cc(N/N=C/c2ccc(F)cc2)nc(-n2nc(C)cc2C)n1	2	90*	?	5	-6	110*
COC(=O)C1=C(C)N(Cc2ccco2)C(=O)N[C@@H]1c1ccco1	-10	.	-16	4	2	4
COc1oc(C(=O)NC2CCCCC2)c(-c2ccc(Cl)cc2)c1S(=O)(=O)c1ccccc1	.	.	.	.	-4	.
C(=C/c1nccc2c1[nH]c1ccccc12)/c1ccc2c(c1)OCO2	.	-9	43	.	13*	.
Cc1onc(-c2c(Cl)cccc2Cl)c1C(=O)NNc1ccccc1	-2	7	30	91*	1	-3
CSCCC(NS(=O)(=O)c1ccc(Cl)cc1)C(=O)OCc1c(Cl)cccc1Cl (centres undefined)	-8	86*	-5	-1	-14	5
O=C(O)CN1C(=O)/C(=C\c2ccccc2OCc2ccc(F)cc2)SC1=S	5	.	-11	22	4	-5
COc1ccc(C(=O)N2CCC(O)(c3ccc(Cl)cc3)CC2)cc1OC	13	-6	13	-5	-1	4
CN1CCN(C(c2ccc(Br)cc2)c2cc(Cl)c3cccnc3c2O)CC1 (centres undefined)	-2	.	21	111*	34*	73
CSC1=N/C(=C\c2ccc(C)cc2)C(=O)S1	0	68	-11	-1	3	-13
COc1ccc(N2CC(C(=O)N/N=C/c3c[nH]c4ccccc34)CC2=O)cc1 (centres undefined)	14	26	-2	3	-4	-8
Cc1nc(N(C)Cc2ccccc2)c2nnn(Cc3ccccc3)c2n1	13	-6	29	6	-4	7
Cc1ccc(-n2nc3c(=O)n(CC(=O)NC4CCCCCC4)nc(C)c3c2C)cc1	6	.	9	1	-1	4
CCOC(=O)N1CCC(NC(=O)C2CCCN(Cc3nc(-c4cccc(Cl)c4)oc3C)C2)CC1 (centres undefined)	26	85*	52	14	-1	78*
CC(=O)OCCCN1c2ccccc2Nc2nnc(-c3ccccc3)cc21	-7	-27	5	13	5	4
O=C(c1ccco1)N(Cc1cccc([N+](=O)[O-])c1)c1ccc(Br)cc1	1	9	-3	-3	3	-5
C=CCOC(=O)C1=C[C@H](C2CCCCC2)[C@@H](CCCO)[C@H](OCC)O1	17	10	20	12	0	-2
CCOC(=O)c1c(NC(=O)COc2cccc3c2CCN(C)C3=O)sc2c1CCC2	13	82*	18	22	1	25
O=C(Cc1cccs1)Nc1ccc(-c2nnc(-c3ccccc3)o2)cc1	-4	.	4	-6	28*	10
COc1cc(NC(=O)c2oc3ccccc3c2C)ccc1NC(=O)c1ccco1	18	.	23	.	24*	0
Cc1ccc(N=c2c([N+](=O)[O-])nn(-c3ccccc3)n2O)c(C)c1	11	16	53	.	-4	.
CCCCCCCCCCCC(=O)NC(C(=O)OCC)C(O)c1cccc([N+](=O)[O-])c1 (centres undefined)	13	92*	15	-5	-4	5
SMILES	PREPL inh	CHOP inh	T cruzi repl	CSC inhib	NR3A LBD binder	Beta apoptosis
Cc1csc(Nc2nc(N)c(C(=O)Nc3cc(Cl)ccc3F)o2)n1	22	.	4	14	22*	22
C[n+]1c(-c2ccccc2)cc2c(=Cc3ccccc3)c3ccccc3n21	.	.	.	.	-6	.
Cc1cc(C)nc(SCc2nnc(SCC(=O)Nc3nc(-c4ccccc4)cs3)n2-c2ccccc2)n1	-16	19	23	5	-14	6
Cc1ccccc1NC(=S)N(Cc1cccnc1)Cc1ccccc1Cl	-7	38	76*	-4	1	-9
O=C(c1cc(C2CC2)nn1-c1ccccc1)N1CCN(c2ccccn2)CC1	.	.	.	.	-1	.
C=C1CCN([C@@H](CC(C)C)C(=O)Nc2nc3ccc(Cl)cc3s2)S(=O)(=O)c2ccccc21	-6	.	10	102*	1	1
COc1ccc(-c2nc(CN(CC3CCC(=O)N3)C(C)C)c(C)o2)c(C)c1C (centres undefined)	28	29	7	-17	0	2
CN(c1ccccc1)c1ccc(/C=C(\C#N)c2nnc3n2CCCCC3)cc1[N+](=O)[O-]	10	-4	-11	80*	2	4
Cc1ccc(C(=O)NC(=S)Nc2c(C)ccc3nsnc23)cc1	7	13	-9	-2	11*	-5
CCc1ccc(C2=NN(C(C)=O)C(c3ccco3)C2)cc1 (centres undefined)	-2	22	10	20	-4	4
CCCCC[n+]1ccn(C2=C([O-])c3ccccc3C(=O)/C2=N\S(=O)(=O)c2ccccc2)c1	19	-29	1	-10	-1	90*
CCCCCC(=O)Nc1ccc(N2CCOCC2)c(S(=O)(=O)Nc2ccc(OC)cc2)c1	4	.	-11	-7	-8	10
Cc1ccc(-c2noc(CN(C(=O)c3cccc(Br)c3)C(C)C)n2)cc1	-26	71*	5	47	-1	0
O=C(CCCN1C(=O)NC2(CCCC2)C1=O)NCc1ccccc1	4	.	.	-10	2	4
COc1ccc(N2C(=O)C(Cl)=C(Oc3cccc(OC)c3)C2=O)cc1	0	106*	34	17	-3	68
C=CCn1c(SCC(=O)N(C)C)nc2sc3c(c2c1=O)CCC3	2	.	-9	1	0	4
O=S(=O)(Nc1ncccn1)c1ccc(NC(=S)NCc2cccnc2)cc1	-12	38	-18	-6	0	-7
COc1ccc2oc(=N)c(C(=O)Nc3cccc(C)c3C)cc2c1	-1	.	0	-4	0	-3
CCCCN(CC)C(=O)c1cc2cc3ccc(Cl)cc3nc2o1	-3	.	15	10	19*	-3
Cn1c(-c2ccsc2)c(-c2cccs2)c2cc(-c3ccc4cc[nH]c4c3)ccc21	4	.	.	-19	11*	-3
C/C(=N\NC(=O)c1ccc([N+](=O)[O-])c(C)c1)c1ccccc1Cl	10	8	13	-3	-3	4
Cc1cc2cc(CNC(=O)COc3ccccc3)ccc2n1C	52*	8	-7	-16	-3	1
Cc1[nH]c2ccccc2c1C(=O)/C=C/c1ccccc1	-8	16	2	3	-2	-3
Fc1ccc(NC(=S)NCCN2CCOCC2)cc1	22	23	-5	2	-1	5
COc1ccc(SC[C@H](Cc2ccccc2)N2CC[C@@H](NC(=O)OCc3ccccc3)CCC2=O)cc1	29	.	.	4	1	13
Cc1cccc(-c2nsc(SCC(=O)Nc3nccs3)n2)c1	-2	87*	-7	2	0	4
N#Cc1c(-c2ccccc2)ccnc1N1CCOCC1	0	7	2	3	-6	-1
